Experimental data reported in ChEMBL document CHEMBL3421557, “Sesamol reduces the atherogenicity of electronegative L5 LDL in vivo and in vitro” (J Nat Prod, 2015).
The source made the active and inactive calls. No cut-off for these calls is given here.

Experiments:
Syrian golden hamster [1] = experiment: Antiatherogenic activity in high-fat diet fed Syrian hamster assessed as reduction of atherosclerotic lesions size in aortic arch at 50 mg/kg, po administered for 16 weeks by oil red o staining-based assay relative to high-fat diet fed control; assay type: functional, Mesocricetus auratus; design: scale not given: the % may be the effect or the level left
Outline: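 High-fat-diet hamsters gavaged 50 or 100 mg/kg in 0.5% CMC for 16 weeks (n = 8/group). Aorta from root to mid-descending thoracic segment was fixed in 4% PFA and stained with 0.6% Oil Red O in 60% isopropanol for 30 min. Plaque area was taken as a ratio of total luminal area from stereoscope en face images. Mean ± SD, t-test.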

Syrian golden hamster [2] = experiment: Antiatherogenic activity in high-fat diet fed Syrian hamster assessed as decrease in plasma L5 level at 50 mg/kg, po administered for 16 weeks by fast protein liquid chromatographic analysis (reference value: 13.7%); assay type: functional, Mesocricetus auratus; design: scale not given: the % may be the effect or the level left
Homo sapiens [3] = species on record: Homo sapiens; experiment: Induction of Akt phosphorylation in HAEC at 3 uM after 60 to 240 mins by Western blot analysis
Outline: (§1)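 HAECs treated with 3 µM agent or vehicle (0.1% DMSO) for 10, 30, 60, 120 and 240 min. Lysates were immunoblotted for p-eNOS and p-Akt, normalized to total eNOS or Akt relative to vehicle control. Densitometry, 4 independent experiments, mean ± SD, Student's t-test.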

[4] = molecular target: Oxidized low-density lipoprotein receptor 1 (Homo sapiens) (UniProt P78380); experiment: Inhibition of L5-activated LOX1-induced p38 MAPK phosphorylation in HAEC preincubated for 30 mins followed by L5 induction measured after 120 mins by Western blot analysis
Outline: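 HAECs pretreated 30 min with TS92 anti-LOX-1 antibody (10 µg/mL), SB203580 (2 µM) or vehicle, then ± L5 or L1 control (50 µg/mL) for 120 min. Phospho-p38 immunoblot normalized to total p38. Densitometry, 4 experiments, mean ± SD.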

Syrian golden hamster [5] = experiment: Antiatherogenic activity in high-fat diet fed Syrian hamster assessed as decrease in plasma low-density lipoprotein cholesterol level at 50 to 100 mg/kg, po administered for 16 weeks by automated analyzer relative to high-fat diet fed control; assay type: functional, organism-based; details: Mesocricetus auratus
Outline: (§2)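 High-fat-diet hamsters gavaged 50 or 100 mg/kg in 0.5% CMC for 16 weeks (n = 8/group); chow and HFD controls received vehicle. Serum from fasted blood (3000g, 10 min) was assayed for TC, TG, VLDL-C, LDL-C and HDL-C with enzymatic kits on an automated analyzer. Mean ± SD, Student's t-test versus HFD group.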

Syrian golden hamster [6] = experiment: Antiatherogenic activity in high-fat diet fed Syrian hamster assessed as decrease in plasma total cholesterol level at 50 to 100 mg/kg, po administered for 16 weeks by automated analyzer relative to high-fat diet fed control; assay type: functional, organism-based; details: Mesocricetus auratus; outline: as §2
[7] = molecular target: MAP kinase p38 (Homo sapiens) (UniProt O15264+Q15759+Q16539+P53778); experiment: Activation of PI3K/Akt/eNOS signaling in HAEC assessed as inhibition of L5-induced p38 MAPK phosphorylation preincubated for 30 mins followed by L5 induction measured after 120 mins by Western blot analysis in presence of PI3K inhibitor wortmannin, Akt inhibitor, eNOS inhibitor L-NAME; assay type: protein assay
Outline: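 HAECs pretreated 30 min with vehicle (0.1% DMSO), wortmannin (20 nM), Akt inhibitor (2 nM) or L-NAME (0.1 mM), then ± agent (0.3, 1 or 3 µM) 30 min, then L5 (50 µg/mL) 120 min. Phospho-p38 MAPK immunoblot normalized to total p38 MAPK relative to vehicle control. Densitometry, 4 independent experiments, mean ± SD, t-test.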

Homo sapiens [8] = species on record: Homo sapiens; experiment: Reversal of L5-induced Akt dephosphorylation in HAEC at 3 uM preincubated for 30 mins followed by L5 induction measured after 24 hrs by Western blot analysis
Outline: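 HAECs pretreated 30 min with vehicle (0.1% DMSO) or 3 µM agent, then ± L5 (50 µg/mL) for 24 h. p-Akt immunoblot normalized to β-actin relative to vehicle control. Densitometry, 4 independent experiments, mean ± SD, Student's t-test.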

Homo sapiens [9] = species on record: Homo sapiens; experiment: Induction of Akt phosphorylation in HAEC at 3 uM after 10 to 30 mins by Western blot analysis; outline: as §1
[10] = molecular target: T1, Nitric oxide synthase 3 (Homo sapiens) (UniProt P29474); experiment: Induction of eNOS phosphorylation in HAEC at 3 uM after 10 to 30 mins by Western blot analysis; outline: as §1
T1 sequence (whole entry): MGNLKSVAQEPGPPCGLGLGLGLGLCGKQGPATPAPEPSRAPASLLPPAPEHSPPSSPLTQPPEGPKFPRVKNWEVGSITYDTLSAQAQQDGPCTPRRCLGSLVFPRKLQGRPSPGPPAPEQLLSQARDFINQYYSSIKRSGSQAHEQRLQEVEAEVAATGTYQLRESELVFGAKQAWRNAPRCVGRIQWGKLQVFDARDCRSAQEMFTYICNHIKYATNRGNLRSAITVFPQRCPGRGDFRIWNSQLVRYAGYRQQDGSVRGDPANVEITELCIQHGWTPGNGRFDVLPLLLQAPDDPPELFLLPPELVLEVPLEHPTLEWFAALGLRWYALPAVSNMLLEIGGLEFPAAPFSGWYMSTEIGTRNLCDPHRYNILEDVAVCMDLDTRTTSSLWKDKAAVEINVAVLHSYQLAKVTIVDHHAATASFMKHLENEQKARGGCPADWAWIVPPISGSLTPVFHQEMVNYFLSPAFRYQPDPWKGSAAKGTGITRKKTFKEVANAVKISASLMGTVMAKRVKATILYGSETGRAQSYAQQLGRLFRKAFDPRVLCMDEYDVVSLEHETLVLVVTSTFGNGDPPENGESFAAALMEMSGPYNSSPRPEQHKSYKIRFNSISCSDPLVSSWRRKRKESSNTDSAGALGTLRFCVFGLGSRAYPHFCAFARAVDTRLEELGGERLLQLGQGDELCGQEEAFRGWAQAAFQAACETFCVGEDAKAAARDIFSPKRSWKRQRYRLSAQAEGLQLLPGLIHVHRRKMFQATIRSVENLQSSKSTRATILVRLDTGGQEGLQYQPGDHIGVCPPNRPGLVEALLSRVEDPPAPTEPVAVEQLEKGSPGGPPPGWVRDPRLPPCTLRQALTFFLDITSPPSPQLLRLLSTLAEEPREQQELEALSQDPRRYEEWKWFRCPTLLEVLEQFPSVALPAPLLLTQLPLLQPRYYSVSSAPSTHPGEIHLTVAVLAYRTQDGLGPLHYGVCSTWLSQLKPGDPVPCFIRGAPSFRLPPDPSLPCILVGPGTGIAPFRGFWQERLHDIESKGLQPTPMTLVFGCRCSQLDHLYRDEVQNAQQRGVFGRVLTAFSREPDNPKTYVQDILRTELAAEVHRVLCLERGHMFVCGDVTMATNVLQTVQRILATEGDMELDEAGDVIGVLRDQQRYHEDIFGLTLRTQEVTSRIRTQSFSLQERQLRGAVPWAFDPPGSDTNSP

Syrian golden hamster [11] = experiment: Antiatherogenic activity in high-fat diet fed Syrian hamster assessed as decrease in plasma very-low-density lipoprotein cholesterol level at 50 to 100 mg/kg, po administered for 16 weeks by automated analyzer relative to high-fat diet fed control; assay type: functional, organism-based; details: Mesocricetus auratus; outline: as §2
Homo sapiens [12] = species on record: Homo sapiens; experiment: Inhibition of L5-induced apoptosis in HAEC preincubated for 30 mins followed by L5 induction measured after 24 hrs by Hoechst 33342 and calcein-AM staining-based fluorescence microscopic analysis; assay type: functional
Outline: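 Subconfluent HAECs pretreated 30 min with vehicle (0.1% DMSO) or agent (0.3, 1, 3 µM), then ± L5 (50 µg/mL; L1 as negative control) for 24 h. Cells stained 10 min with 1 µM Hoechst 33342 plus calcein-AM and imaged by epifluorescence. Condensed or fragmented nuclei were scored as apoptotic; percentage of apoptotic cells from 6 samples, mean ± SD, t-test.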

Homo sapiens [13] = species on record: Homo sapiens; experiment: Inhibition of L5-induced LOX1 expression in HAEC at 0.3 to 3 uM by immunoblot analysis; assay type: functional
Outline: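 HAECs exposed to agent at the indicated concentrations with L5 (50 µg/mL). LOX-1 immunoblot on lysates, normalized to β-actin relative to untreated control. Densitometry from 4 independent experiments, mean ± SD, Student's t-test.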

SMILES: Oc1ccc2c(c1)OCO2
- Activity (Syrian golden hamster [1]): 31.5%
- Activity (Syrian golden hamster [2]): 9.5%
- Activity (Homo sapiens [3]): inactive
- inhibition [4]: Dose-dependent effect
- Activity (Syrian golden hamster [5]): Active
- Activity (Syrian golden hamster [6]): Active
- inhibition [7]: inactive
- Activity (Homo sapiens [8]): Active
- Activity (Homo sapiens [9]): Active
- Activity [10]: Active
- Activity (Syrian golden hamster [11]): Active
- inhibition (Homo sapiens [12]): Dose-dependent effect
- inhibition (Homo sapiens [13]): Active
